Assay results: ChEMBL document CHEMBL3232721, “4-Oxo-1,4-dihydro-quinoline-3-carboxamides as BACE-1 inhibitors: synthesis, biological evaluation and docking studies” (Eur J Med Chem, 2014)

What was measured:
HEK293 = test: Cytotoxicity against HEK293 cells after 72 hrs by CellTiterGlo assay; assay type: cell-based; conditions: Homo sapiens, HEK293, 72 h
Method in brief: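 HEK293 grown in DMEM with 10% FBS, 100 units/mL penicillin and 100 units/mL streptomycin at 37 °C, 5% CO2. Seeded at 1000 cells/well in 384-well format, then exposed to test agents from a top working level of […], serially diluted threefold ten more times. Staurosporine positive control. After 72 h, CellTiter Glo reagent (10%) added and ATP luminescence read. IC50 taken from log dose–viability curves.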

Beta-secretase 1 [1] = biological target: T1, Beta-secretase 1 (Homo sapiens, UniProt P56817); test: Inhibition of BACE-1 (unknown origin) at 10 uM by FRET assay relative to control
T1 sequence (P56817 whole entry): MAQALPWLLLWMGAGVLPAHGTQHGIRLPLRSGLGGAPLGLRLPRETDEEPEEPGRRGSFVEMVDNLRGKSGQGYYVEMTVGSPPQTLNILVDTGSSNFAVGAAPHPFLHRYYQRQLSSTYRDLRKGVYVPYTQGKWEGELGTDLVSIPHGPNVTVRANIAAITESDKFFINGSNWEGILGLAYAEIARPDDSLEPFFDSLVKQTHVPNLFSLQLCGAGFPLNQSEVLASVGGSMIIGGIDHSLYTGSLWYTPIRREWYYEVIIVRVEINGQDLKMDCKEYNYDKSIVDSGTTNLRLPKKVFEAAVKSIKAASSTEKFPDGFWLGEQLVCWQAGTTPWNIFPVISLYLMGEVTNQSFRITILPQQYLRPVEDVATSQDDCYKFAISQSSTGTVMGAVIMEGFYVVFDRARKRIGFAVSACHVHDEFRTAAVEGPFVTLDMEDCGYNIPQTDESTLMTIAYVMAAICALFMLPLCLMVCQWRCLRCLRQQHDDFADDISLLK
Method in brief: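 FRET-based BACE-1 activity kit used per the kit protocol, except total reaction volume was cut to […]. Each compound tested at a single concentration of 10 µM. Result given as percent inhibition of BACE-1 activity, from two independent experiments.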

Beta-secretase 1 [2] = biological target: T1, Beta-secretase 1; test: Inhibition of BACE-1 (unknown origin) by FRET assay
Method in brief: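 BACE-1 FRET kit assay following the kit protocol, with total reaction volume reduced to […]. Compounds exceeding 50% inhibition at the single-point screen were retested across several concentrations. IC50 derived from linear regression parameters, reported as the mean of at least two experiments.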

| SMILES | IC50 (HEK293) [µM] | inhibition (Beta-secretase 1 [1]) [%] | IC50 (Beta-secretase 1 [2]) [µM] |
| --- | --- | --- | --- |
| CN[C@@H]1C[C@H]2O[C@@](C)([C@@H]1OC)n1c3ccccc3c3c4c(c5c6ccccc6n2c5c31)C(=O)NC4 [STAUROSPORINE] | 0.056 | – | – |
| Cc1ccccc1-c1ccc2[nH]cc(C(=O)NCc3cccc(F)c3)c(=O)c2c1 | – | 12.3 | – |
| COc1cccc(CNC(=O)c2c[nH]c3ccc(S(=O)(=O)Nc4cccc(C(F)(F)F)c4)cc3c2=O)c1 | > 50 | 73.5 | 2.2 |
| COc1ccc(CNC(=O)c2c[nH]c3ccc(S(=O)(=O)Nc4cccc(C(F)(F)F)c4)cc3c2=O)cc1 | > 50 | 50.4 | 7.04 |
| Cc1ccccc1-c1ccc2[nH]cc(C(=O)NCc3ccco3)c(=O)c2c1 | – | 32.9 | – |
| O=C(NC1CCCCC1)c1c[nH]c2ccc(S(=O)(=O)Nc3cccc(C(F)(F)F)c3)cc2c1=O | > 50 | 65.6 | 7.18 |
| O=C(NCc1cccc(F)c1)c1c[nH]c2ccc(S(=O)(=O)Nc3cccc(C(F)(F)F)c3)cc2c1=O | > 50 | 84.6 | 1.85 |
| O=C(NCc1cccnc1)c1c[nH]c2ccc(S(=O)(=O)Nc3cccc(C(F)(F)F)c3)cc2c1=O | – | 35.7 | – |
| O=C(NCc1ccc(F)cc1)c1c[nH]c2ccc(S(=O)(=O)Nc3cccc(C(F)(F)F)c3)cc2c1=O | – | 30.4 | – |
| Cc1ccccc1-c1ccc2[nH]cc(C(=O)NC3CCCCC3)c(=O)c2c1 | > 50 | 77.8 | 11.5 |
| Cc1ccccc1-c1ccc2[nH]cc(C(=O)NCc3ccc(C(F)(F)F)cc3)c(=O)c2c1 | – | 38.1 | – |
| Cc1ccccc1-c1ccc2[nH]cc(C(=O)NCc3cccc(C(F)(F)F)c3)c(=O)c2c1 | > 50 | 67.4 | 6.18 |
| O=C(NCc1ccc2c(c1)OCO2)c1c[nH]c2ccccc2c1=O | – | 11.3 | – |
| Cc1ccccc1-c1ccc2[nH]cc(C(=O)NCc3cccc(Br)c3)c(=O)c2c1 | > 50 | 77.6 | 1.89 |
| Cc1ccccc1-c1ccc2[nH]cc(C(=O)NCc3cccnc3)c(=O)c2c1 | – | 10.2 | – |
| O=C(NCc1ccco1)c1c[nH]c2ccc(S(=O)(=O)Nc3cccc(C(F)(F)F)c3)cc2c1=O | > 50 | 71.1 | 1.61 |
